Screening results as filed in PubChem BioAssay.
MPTP inh: permeability transition pore inhibition; isolated mouse mitochondria, Ca2+ swelling absorbance, 30 min; inhibition, % at 10 µM; 360,000 compounds, 1.4% hits;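 active means inhibition of 50% or more, scaled per plate between neutral and stimulator controls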
NR3A LBD binder: NR3A (human) ligand-binding domain modulation; NR3A LBD differential scanning fluorimetry, Tm shift; 0% = protein alone, 100% = glycine-bound protein; Tm shift relative to glycine control, % at 25 µM; 340,000 compounds, 2.5% hits;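 active means melting temperature shift of at least 10% of the positive control shift, at one fixed dose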
ADAM10 inh: inhibitors of human ADAM10. recombinant ADAM10, EDANS/DABCYL FRET peptide cleavage, 3 h. inhibition, % at 7 µM. 370,000 compounds, 0.62% hits. O14672;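 active means inhibition above a per-campaign cutoff equal to the mean of compounds falling between control-based bounds plus 3 SD, cut at about 20% in these data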
Target sequence (O14672 214-748 limits assumed): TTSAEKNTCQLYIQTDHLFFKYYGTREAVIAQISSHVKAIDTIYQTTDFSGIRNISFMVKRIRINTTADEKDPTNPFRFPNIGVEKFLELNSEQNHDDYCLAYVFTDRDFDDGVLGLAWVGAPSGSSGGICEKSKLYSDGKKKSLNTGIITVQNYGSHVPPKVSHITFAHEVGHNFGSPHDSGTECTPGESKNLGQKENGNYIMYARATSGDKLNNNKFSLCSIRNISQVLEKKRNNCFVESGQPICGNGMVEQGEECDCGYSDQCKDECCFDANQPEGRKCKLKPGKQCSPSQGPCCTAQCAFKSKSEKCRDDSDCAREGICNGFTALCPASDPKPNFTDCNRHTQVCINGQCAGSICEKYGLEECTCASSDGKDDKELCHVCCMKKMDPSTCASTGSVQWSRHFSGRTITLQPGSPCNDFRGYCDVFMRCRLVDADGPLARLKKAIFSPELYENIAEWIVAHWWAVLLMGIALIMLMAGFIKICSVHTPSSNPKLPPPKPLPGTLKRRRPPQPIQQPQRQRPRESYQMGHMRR
SKN-1 inh: inhibitors of C. elegans SKN-1. inhibition, % at 21.8 µM. 360,000 compounds, 0.49% hits. C. elegans VP596 Pgst-4::GFP/RFP ratio, acrylamide-induced, 24 h;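 active means interference check ratio from 0.5 to 1.5 plus GFP to RFP signal ratio inhibition reaching or exceeding a fixed threshold, cut at about 30% in these data, passing the limit was not always enough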
ADAM17 inh: inhibitors of human ADAM17; P78536; recombinant ADAM17, EDANS/DABCYL FRET peptide cleavage; inhibition, % at 6.95 µM; 370,000 compounds, 0.83% hits; AID 720648;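 active means inhibition above the mean of compounds lying between control limits plus 3 SD, set per campaign, cut at about 8.5% in these data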
MT1-MMP act inh: blocks activation of human MT1-MMP; P50281; HT1080 RFP-PRO-GFP cells, GFP/RFP ratio fluorescence, overnight; percent of plate control window, DMSO zero; GFP/RFP ratio change, % at 20 µM; 360,000 compounds, 0.061% hits;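 active means GFP/RFP ratio change of at least 30% with cell ATP level not reduced by more than half and red fluorescence within 50% of control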
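Assay system: HT1080 cells carrying an RFP-PRO-GFP reporter | Dosing: Single dose of 20 µM compound, 1% DMSO final | Incubation: Cells overnight before dosing, compound overnight, 37 °C, 5% CO2 | Evaluation: GFP/RFP fluorescence ratio | Control set: DMSO and RFP-L50D-GFP cell wells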
Hits are given with their value. Sampled rows, rich in hits. Any-hit rate of the full collection: about 4.7%.

Screening CC(C)OC(=O)CSc1nnnn1-c1ccc2c(c1)OCCO2 returned MPTP inh inactive, NR3A LBD binder inactive, ADAM10 inh inactive, SKN-1 inh 45.1, ADAM17 inh inactive and MT1-MMP act inh inactive.
Screening Nc1c(Cl)ncnc1N/N=C/c1ccc(O)cc1 returned MPTP inh inactive, NR3A LBD binder 13.7, ADAM10 inh inactive, SKN-1 inh inactive, ADAM17 inh inactive and MT1-MMP act inh inactive.
For Cc1nc2c(N=Nc3ccccc3F)c(N)nn2c(N)c1C#N the results were MPTP inh inactive, NR3A LBD binder 15.0, ADAM10 inh inactive, SKN-1 inh inactive, ADAM17 inh inactive and MT1-MMP act inh inactive.
`Cc1ccc(C)c(N(CC(=O)Nc2ccc(-c3nc4ccc(C)cc4s3)cc2)S(C)(=O)=O)c1` gave MPTP inh inactive, NR3A LBD binder 23.5, ADAM10 inh inactive, SKN-1 inh inactive, ADAM17 inh inactive and MT1-MMP act inh inactive.
`Cc1ccc2nc(-c3ccc(NC(=O)C(C)Sc4nncs4)cc3)sc2c1` (stereo not drawn) gave MPTP inh inactive, NR3A LBD binder 14.3, ADAM10 inh inactive, SKN-1 inh inactive, ADAM17 inh inactive and MT1-MMP act inh inactive.
For Fc1ccccc1-c1nc(-c2ccccc2)no1 the results were MPTP inh inactive, NR3A LBD binder inactive, ADAM10 inh inactive, SKN-1 inh inactive, ADAM17 inh inactive and MT1-MMP act inh inactive.
For Cc1nc(-c2ccccn2)sc1C(=O)O the results were MPTP inh inactive, NR3A LBD binder inactive, ADAM10 inh inactive, SKN-1 inh inactive, ADAM17 inh inactive and MT1-MMP act inh inactive.
`CC(=O)Nc1ccc2c(c1)Cc1c-2cc(Br)c(N)c1Br` gave MPTP inh inactive, NR3A LBD binder inactive, ADAM10 inh inactive, SKN-1 inh 37, ADAM17 inh inactive and MT1-MMP act inh inactive.
`Cc1cccc(NC(=O)C(C)Sc2ncnc3sccc23)c1` (stereo not drawn) gave MPTP inh inactive, ADAM10 inh inactive, SKN-1 inh inactive, ADAM17 inh inactive and MT1-MMP act inh inactive.
Screening COc1cccc(C(=O)Nc2ccc(NC(=O)c3cc4ccccc4o3)c(OC)c2)c1 returned MPTP inh inactive, NR3A LBD binder 23.3, ADAM10 inh inactive, SKN-1 inh inactive, ADAM17 inh inactive and MT1-MMP act inh inactive.
Screening CC(Oc1ccccc1)C(=O)NC1CCSc2ccccc21 (stereo not drawn) returned MPTP inh inactive, NR3A LBD binder inactive, ADAM10 inh inactive, SKN-1 inh inactive, ADAM17 inh inactive and MT1-MMP act inh inactive.
`Nc1cc(C(=O)O)ccc1Sc1ccccc1C(=O)O` gave MPTP inh inactive, NR3A LBD binder inactive, ADAM10 inh inactive, SKN-1 inh inactive, ADAM17 inh inactive and MT1-MMP act inh inactive.
`CCC1(c2ccccc2)NC(=O)N(CC(=O)Nc2cccc(S(=O)(=O)N3CCCC3)c2)C1=O` (stereo not drawn) gave MPTP inh inactive, NR3A LBD binder inactive, ADAM10 inh inactive, SKN-1 inh inactive, ADAM17 inh inactive and MT1-MMP act inh inactive.
`C=CCC(CC(O)COCCC)C(=O)NNC(=S)Nc1ccccc1` (stereo not drawn) gave MPTP inh inactive, NR3A LBD binder 10, ADAM10 inh inactive, SKN-1 inh inactive, ADAM17 inh inactive and MT1-MMP act inh inactive.
For COc1ccc(NC(=O)NNC(=O)COc2ccc3cc(Br)ccc3c2)cc1OC the results were MPTP inh inactive, NR3A LBD binder inactive, ADAM10 inh inactive, SKN-1 inh inactive, ADAM17 inh inactive and MT1-MMP act inh inactive.
Screening O=S(=O)(NN=C(c1ccccc1)c1ccccc1)c1ccccc1 returned MPTP inh inactive, ADAM10 inh inactive, SKN-1 inh inactive, ADAM17 inh inactive and MT1-MMP act inh inactive.
`CC1CC(C)CN(S(=O)(=O)N2CCCC(C(=O)NCCc3ccccc3)C2)C1` (stereo not drawn) gave MPTP inh inactive, NR3A LBD binder inactive, ADAM10 inh inactive, SKN-1 inh inactive, ADAM17 inh inactive and MT1-MMP act inh inactive.
N/C(=N\OC(=O)COc1ccc(Cl)cc1Cl)c1ccncc1 was read as MPTP inh inactive, NR3A LBD binder inactive, ADAM10 inh inactive, SKN-1 inh 48, ADAM17 inh inactive and MT1-MMP act inh inactive.
CC(CCc1ccccc1)NC(=O)COc1ccc(S(=O)(=O)N2CCOCC2)cc1[N+](=O)[O-] (stereo not drawn) was read as MPTP inh inactive, NR3A LBD binder 13, ADAM10 inh inactive, SKN-1 inh inactive, ADAM17 inh inactive and MT1-MMP act inh inactive.
For O=C(Nc1cccnc1)c1ccc(COCC(F)(F)F)cc1 the results were MPTP inh inactive, NR3A LBD binder 11, ADAM10 inh inactive, SKN-1 inh inactive, ADAM17 inh inactive and MT1-MMP act inh inactive.
For Nc1n[nH]c(=S)n1/N=C1/C(=O)Nc2ccccc21 the results were MPTP inh inactive, NR3A LBD binder 26, ADAM10 inh inactive, SKN-1 inh inactive, ADAM17 inh inactive and MT1-MMP act inh inactive.
For CN(C(=O)COn1nnc2ccc(Cl)cc21)C1CCS(=O)(=O)C1 (stereo not drawn) the results were MPTP inh inactive, NR3A LBD binder inactive, ADAM10 inh inactive, SKN-1 inh inactive, ADAM17 inh inactive and MT1-MMP act inh inactive.
`Clc1cccc(-c2nc3ccc(Br)cn3c2Cc2ccsc2)c1` gave MPTP inh inactive, ADAM10 inh inactive, SKN-1 inh 36, ADAM17 inh inactive and MT1-MMP act inh inactive.
For O=C(Nc1ccc(Nc2ccccc2)cc1)c1cccc(F)c1 the results were MPTP inh inactive, NR3A LBD binder 29.4, ADAM10 inh inactive, SKN-1 inh inactive, ADAM17 inh inactive and MT1-MMP act inh inactive.
Screening COc1cc(OC)nc(-n2ncc(Br)c(Br)c2=O)n1 returned MPTP inh inactive, NR3A LBD binder inactive, ADAM10 inh inactive, SKN-1 inh inactive, ADAM17 inh inactive and MT1-MMP act inh inactive.
Cc1cc(F)ccc1S(=O)(=O)N1CCCOC1CNC(=O)C(=O)NCCc1c[nH]c2ccccc12 (stereo not drawn) was read as MPTP inh inactive, NR3A LBD binder inactive, ADAM10 inh inactive, SKN-1 inh inactive, ADAM17 inh inactive and MT1-MMP act inh inactive.
Screening Cc1ccc2ccc(C(Nc3ccccn3)c3ccccc3)c(O)c2n1 (stereo not drawn) returned MPTP inh inactive, NR3A LBD binder inactive, ADAM10 inh 24.6, SKN-1 inh inactive, ADAM17 inh inactive and MT1-MMP act inh inactive.
Clc1ccc(OCc2nc(-c3ccncc3)no2)c(Br)c1 was read as MPTP inh inactive, NR3A LBD binder inactive, ADAM10 inh inactive, SKN-1 inh 51, ADAM17 inh inactive and MT1-MMP act inh inactive.
